Test [1] deals with T1, Prolyl endopeptidase (Homo sapiens, UniProt P48147).
T1 sequence (P48147 whole entry): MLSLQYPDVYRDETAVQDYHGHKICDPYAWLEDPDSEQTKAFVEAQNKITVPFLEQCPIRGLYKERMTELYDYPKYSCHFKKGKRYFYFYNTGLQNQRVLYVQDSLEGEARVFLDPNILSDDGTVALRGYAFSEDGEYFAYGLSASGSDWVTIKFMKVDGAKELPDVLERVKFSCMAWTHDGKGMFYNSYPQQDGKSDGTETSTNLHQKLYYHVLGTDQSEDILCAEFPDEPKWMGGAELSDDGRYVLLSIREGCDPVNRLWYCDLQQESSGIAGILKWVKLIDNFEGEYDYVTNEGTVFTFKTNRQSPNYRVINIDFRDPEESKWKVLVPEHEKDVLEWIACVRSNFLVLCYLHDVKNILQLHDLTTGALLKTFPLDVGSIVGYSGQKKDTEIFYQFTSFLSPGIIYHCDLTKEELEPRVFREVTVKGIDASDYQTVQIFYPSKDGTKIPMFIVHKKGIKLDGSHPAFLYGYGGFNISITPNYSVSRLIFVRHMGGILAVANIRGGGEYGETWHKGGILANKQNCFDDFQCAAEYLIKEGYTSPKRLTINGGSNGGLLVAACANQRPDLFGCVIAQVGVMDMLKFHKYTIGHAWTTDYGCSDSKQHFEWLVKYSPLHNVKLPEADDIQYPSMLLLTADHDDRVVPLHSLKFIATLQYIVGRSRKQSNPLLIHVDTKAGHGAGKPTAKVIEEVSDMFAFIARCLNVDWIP
Kind of test: Inhibition of recombinant human PREP. In outline: (§1)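 IC50 reported as the mean ± standard deviation of three independent determinations against each protease.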

Test [2] deals with Dipeptidyl peptidase 4 (Homo sapiens, UniProt P27487). Kind of test: Inhibition of human DPP4. In outline:
as §1

In test [3] the target is T2, Prolyl endopeptidase FAP (Homo sapiens, UniProt Q12884).
T2 sequence (Q12884 whole entry): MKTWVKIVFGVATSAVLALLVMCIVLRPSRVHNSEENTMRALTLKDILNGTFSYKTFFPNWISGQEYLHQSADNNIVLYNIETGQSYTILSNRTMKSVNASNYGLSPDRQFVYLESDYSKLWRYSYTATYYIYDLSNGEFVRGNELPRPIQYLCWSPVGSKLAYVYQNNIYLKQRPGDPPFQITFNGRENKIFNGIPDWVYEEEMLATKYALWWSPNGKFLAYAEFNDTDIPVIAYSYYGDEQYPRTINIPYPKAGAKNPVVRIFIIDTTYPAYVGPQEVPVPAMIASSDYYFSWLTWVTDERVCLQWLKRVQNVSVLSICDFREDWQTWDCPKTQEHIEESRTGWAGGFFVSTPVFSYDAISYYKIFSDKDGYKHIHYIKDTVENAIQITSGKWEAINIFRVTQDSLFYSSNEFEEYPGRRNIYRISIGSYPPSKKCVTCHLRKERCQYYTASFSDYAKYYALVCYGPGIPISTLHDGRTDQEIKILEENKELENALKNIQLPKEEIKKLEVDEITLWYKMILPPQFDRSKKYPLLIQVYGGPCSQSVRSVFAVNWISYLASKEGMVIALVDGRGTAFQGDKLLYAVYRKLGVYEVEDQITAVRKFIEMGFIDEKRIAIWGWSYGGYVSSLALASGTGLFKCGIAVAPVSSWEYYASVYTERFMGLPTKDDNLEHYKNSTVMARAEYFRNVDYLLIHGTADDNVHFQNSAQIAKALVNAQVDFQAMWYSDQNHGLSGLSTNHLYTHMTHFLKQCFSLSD
Kind of test: Inhibition of recombinant human FAP. In outline:
as §1

The target in test [4] is Dipeptidyl peptidase 2 (Homo sapiens, UniProt Q9UHL4). The test can be described thus: Inhibition of recombinant human DPP2. A digest of the protocol: as §1
The species entered for test [5] is Homo sapiens. The test can be described thus: Selectivity index, ratio of IC50 for inhibition of human DPP8 expressed in baculovirus-infected Sf9 cells to IC50 for inhibition of human DPP9. A digest of the protocol:
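Selectivity is computed as IC50(DPP8)/IC50(DPP9). Each IC50 was measured against recombinant human DPP8 or DPP9 and is the mean of three independent measurements ± standard deviation.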

The species named for test [6] is Homo sapiens. Kind of test: Selectivity index, ratio of IC50 for inhibition of human DPP8 expressed in baculovirus using Ala-Pro-7-amino-4-trifluormethylcoumarin as substrate to IC50 for inhibition of human DPP9 expressed in baculovirus using Gly-Pro-AMC as substrate. A digest of the protocol: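 Ratio of IC50 against recombinant human DPP8 to IC50 against recombinant human DPP9, i.e. IC50(DPP8)/IC50(DPP9). Each IC50 is the mean of 3 independent measurements ± standard deviation.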

Where only a bound is given, the exact number is not on record here.

Sequence of Dipeptidyl peptidase 4 (P27487 whole entry): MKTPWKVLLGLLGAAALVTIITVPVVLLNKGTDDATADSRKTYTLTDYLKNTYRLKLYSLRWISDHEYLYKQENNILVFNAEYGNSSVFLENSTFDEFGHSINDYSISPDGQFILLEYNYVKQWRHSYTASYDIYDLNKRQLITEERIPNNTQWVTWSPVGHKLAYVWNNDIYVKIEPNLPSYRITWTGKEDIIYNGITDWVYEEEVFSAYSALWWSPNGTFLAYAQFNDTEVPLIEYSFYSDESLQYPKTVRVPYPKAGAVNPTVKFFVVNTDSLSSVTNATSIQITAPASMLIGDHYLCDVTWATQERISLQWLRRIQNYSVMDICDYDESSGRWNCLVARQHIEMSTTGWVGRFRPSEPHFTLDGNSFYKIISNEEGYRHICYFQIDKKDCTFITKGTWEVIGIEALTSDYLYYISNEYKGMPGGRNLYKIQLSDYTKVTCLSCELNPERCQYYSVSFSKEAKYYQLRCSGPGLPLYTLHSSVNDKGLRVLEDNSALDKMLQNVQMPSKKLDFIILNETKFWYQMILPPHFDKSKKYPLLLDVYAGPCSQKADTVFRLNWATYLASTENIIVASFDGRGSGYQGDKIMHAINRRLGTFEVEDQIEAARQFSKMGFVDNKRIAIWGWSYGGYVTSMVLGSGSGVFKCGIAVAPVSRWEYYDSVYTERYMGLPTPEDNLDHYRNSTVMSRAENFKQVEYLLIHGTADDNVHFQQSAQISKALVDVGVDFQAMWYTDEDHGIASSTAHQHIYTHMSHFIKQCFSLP

Consider `CN(C)c1cccc2c(S(=O)(=O)NCCOCCOC(=O)NC34CC5CC(CC(NCC(=O)N6Cc7cc(F)c(F)cc7C6)(C5)C3)C4)cccc12`, for which the IC50 (as a rule, the midpoint of a concentration-inhibition curve) in test [1] is > 10 µM; in test [2], > 10 µM; in test [3], > 10 µM; in test [4], > 5 µM.

For the compound `O=C(NC12CC3CC(CC(NCC(=O)N4Cc5ccc(F)cc5C4)(C3)C1)C2)OCCOCCNc1ccc([N+](=O)[O-])c2nonc12`, the IC50 in test [1] is > 10 µM; in test [2] it was 0.44 µM; in test [3], > 10 µM; in test [4] it was > 5 µM.

Take `N[C@@H](CC(=O)N1CCN(C(c2ccc(F)cc2)c2ccc(F)cc2)CC1)C(=O)N1Cc2ccccc2C1`: the Ratio IC50 in test [5] was 4.

For the compound `O=C(CCCCC1SCC2NC(=O)NC21)NCCOCCOCCNC(=O)NC12CC3CC(CC(NCC(=O)N4Cc5ccc(F)cc5C4)(C3)C1)C2` (stereo unspecified), the IC50 in test [1] is > 10 µM; in test [2], > 10 µM; in test [3] it was > 10 µM; in test [4] it was > 5 µM.

In the case of `CN(C)c1cccc2c(S(=O)(=O)NCCOCCOC(=O)NC34CC5CC(CC(NCC(=O)N6Cc7ccc(F)cc7C6)(C5)C3)C4)cccc12`, the IC50 in test [1] is > 10 µM; in test [2], > 10 µM; in test [3], > 10 µM; in test [4], > 5 µM.

On to `O=C(CCCCC1SCC2NC(=O)NC21)NCCOCCOC(=O)NC12CC3CC(CC(NCC(=O)N4Cc5ccc(F)cc5C4)(C3)C1)C2` (stereo unspecified), for which the IC50 in test [1] was > 10 µM; in test [2], > 10 µM; in test [3] it was > 10 µM; in test [4] it was > 5 µM.

In the case of `O=C(CCCCC1SCC2NC(=O)NC21)NCCOCCOCCNC(=O)NC12CC3CC(CC(NCC(=O)N4Cc5cc(F)c(F)cc5C4)(C3)C1)C2` (stereo unspecified), the IC50 is > 10 µM in test [1], > 10 µM in test [2], > 10 µM in test [3] and > 5 µM in test [4].

Regarding `O=C(CCCCC1SCC2NC(=O)NC21)NCCOCCNC(=O)NC12CC3CC(CC(NCC(=O)N4Cc5cc(F)c(F)cc5C4)(C3)C1)C2` (stereo unspecified), the IC50 was > 10 µM in test [1], > 10 µM in test [2], > 10 µM in test [3] and > 5 µM in test [4].

On to `CC(C)[C@H](N)C(=O)N1CCC[C@H]1B(O)O`, for which the Ratio IC50 in test [6] is 3.

Consider `CC[N+]1=C(/C=C/C=C2/N(CCCCCC(=O)NC34CC5CC(CC(NCC(=O)N6Cc7cc(F)c(F)cc7C6)(C5)C3)C4)c3ccc(S(=O)(=O)O)cc3C2(C)C)C(C)(C)c2cc(S(=O)(=O)[O-])ccc21`, for which the IC50 is > 10 µM in test [1], > 10 µM in test [2], > 10 µM in test [3] and > 5 µM in test [4].

Regarding `O=C(CCCCC1SCC2NC(=O)NC21)NCCOCCNC(=O)NC12CC3CC(CC(NCC(=O)N4Cc5ccc(F)cc5C4)(C3)C1)C2` (stereo unspecified), the IC50 in test [1] is > 10 µM; in test [2], > 10 µM; in test [3], > 10 µM; in test [4] it was > 5 µM.

Take `O=C(CCCCC1SCC2NC(=O)NC21)NCCOCCOC(=O)NC12CC3CC(CC(NCC(=O)N4Cc5cc(F)c(F)cc5C4)(C3)C1)C2` (stereo unspecified): the IC50 in test [1] is > 10 µM; in test [2], > 10 µM; in test [3], > 10 µM; in test [4], > 5 µM.

Turning to `O=C(NC12CC3CC(CC(NCC(=O)N4Cc5cc(F)c(F)cc5C4)(C3)C1)C2)OCCOCCNc1ccc([N+](=O)[O-])c2nonc12`, the IC50 in test [1] was > 10 µM; in test [2], 1.7 µM; in test [3], > 10 µM; in test [4], > 5 µM.

For the origin of these results see ChEMBL document CHEMBL5500351, “Active site-directed probes targeting dipeptidyl peptidases 8 and 9” (Eur J Med Chem, 2024).
